In ChEMBL document CHEMBL4270634, “Benzothiazole carbamates and amides as antiproliferative species” (Eur J Med Chem, 2018) one finds Activity data, which are given here for three molecules.

The source made the active and inactive calls. No cut-off for these calls is given here.

Data set [1] deals with NTERA-2-cl-D1. Description: Cell cycle arrest in human NT2/D1 cells assessed as accumulation at G0/G1 phase at 1 uM after 24 hrs by propidium iodide staining based flow cytometry (reference value: 52.65%). The format is functional. On the technique in general: In flow cytometry, cells or beads pass a laser one at a time.
Data set [2] relates to NTERA-2-cl-D1. Description: Induction of cell detachment in human NT2/D1 cells assessed as floating cells at 1 uM after 24 hrs by trypan blue exclusion assay relative to total cell number. The class given is functional.
The test system of data set [3] is Mus musculus. Kind of data set: Acute toxicity in athymic nude mouse at 100 to 400 mg/kg ip administered as single dose measured after 14 days. The format is organism-based. To be noted: in vivo, 336 h. Summed up: (§1)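 Single i.p. injection into nontumored female athymic nude mice as an NCI maximum-tolerated-dose acute toxicity assay.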
In data set [4] the test system is NTERA-2-cl-D1. Description: Induction of apoptosis in human NT2/D1 cells assessed as late apoptotic cells at 1 uM after 24 hrs by Annexin V-FITC/PI staining based flow cytometry. The format is functional. Summed up:
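NT2/D1 cells exposed to 1 µM for 24 h and 48 h. Floating and adherent cells were harvested separately, and each was analysed by Annexin V-FITC/PI flow cytometry for early and late apoptotic fractions.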

Data set [5] has as its system NTERA-2-cl-D1. Description: Cell cycle arrest in human NT2/D1 cells assessed as accumulation at sub-G1 phase at 1 uM after 24 hrs by propidium iodide staining based flow cytometry (reference value: 1.60%). The format is functional.
Data set [6] has as its system MCF7. Kind of data set: Cell cycle arrest in human MCF7 cells assessed as accumulation at G2/M phase at 25 uM after 24 hrs by propidium iodide staining based flow cytometry (reference value: 27.04%). The class given is functional.
For data set [7], the system named is MCF7. Kind of data set: Cell cycle arrest in human MCF7 cells assessed as accumulation at sub-G1 phase at 25 uM after 48 hrs by propidium iodide staining based flow cytometry (reference value: 0.41%). The format is functional.
In data set [8] the test system is MCF7. Description: Induction of apoptosis in human MCF7 cells assessed as early apoptotic cells at 25 uM after 48 hrs by Annexin V-FITC/PI staining based flow cytometry (reference value: 0.98%). The class given is functional.
Data set [9] relates to MCF7. Description: Cell cycle arrest in human MCF7 cells assessed as accumulation at S phase at 25 uM after 24 hrs by propidium iodide staining based flow cytometry (reference value: 28.27%). The format is functional.
For data set [10], the system named is MCF7. Kind of data set: Cell cycle arrest in human MCF7 cells assessed as accumulation at G2/M phase at 25 uM after 48 hrs by propidium iodide staining based flow cytometry (reference value: 28.03%). The class given is functional.
Data set [11] has as its system MCF7. Description: Induction of apoptosis in human MCF7 cells assessed as late apoptotic cells at 25 uM after 24 hrs by Annexin V-FITC/PI staining based flow cytometry (reference value: 2.78%). The class given is functional.
In data set [12] the test system is MCF7. Kind of data set: Cell cycle arrest in human MCF7 cells assessed as accumulation at S phase at 25 uM after 48 hrs by propidium iodide staining based flow cytometry (reference value: 23.07%). The class given is functional.
The subject of data set [13] is MCF7. Description: Effect on cyclin B1 levels in human MCF7 cells at 25 uM after 24 hrs by propidium iodide staining based flow cytometry (reference value: 26.6%). The format is functional. In short, it runs like this:
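MCF-7 cells treated 24 h at 25 µM or 30 µM; intracellular cyclin B1 level measured by flow cytometry.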

For data set [14], the system named is MCF7. Description: Cell cycle arrest in human MCF7 cells assessed as accumulation at G0/G1 phase at 25 uM after 24 hrs by propidium iodide staining based flow cytometry (reference value: 44.23%). The format is functional.
For data set [15], the system named is MCF7. Description: Effect on Bcl-2 protein expression level in human MCF7 cells at IC50 measured after 24 hrs by flow cytometric analysis. The format is functional, cell-based. Summed up:
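Bax and Bcl-2 expression in MCF-7 cells quantified by FACS after 24 and 48 h at a single equipotent (IC₅₀) concentration; Bax/Bcl-2 ratio expressed as fold of untreated control.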

Data set [16] deals with Mus musculus. Description: Acute toxicity in athymic nude mouse at 50 to 200 mg/kg ip administered as single dose measured after 14 days. The note with it: in vivo, 336 h. The format is organism-based. In short, it runs like this: as §1
In data set [17] the test system is MCF7. Kind of data set: Cell cycle arrest in human MCF7 cells assessed as accumulation at G0/G1 phase at 25 uM after 48 hrs by propidium iodide staining based flow cytometry (reference value: 48.80%). The class given is functional.
The subject of data set [18] is MCF7. Kind of data set: Induction of apoptosis in human MCF7 cells assessed as late apoptotic cells at 25 uM after 48 hrs by Annexin V-FITC/PI staining based flow cytometry (reference value: 2.95%). The format is functional.
Data set [19] relates to MCF7. Description: Induction of apoptosis in human MCF7 cells assessed as necrotic cells at 25 uM after 24 hrs by Annexin V-FITC/PI staining based flow cytometry (reference value: 2.62%). The class given is functional.
Data set [20] has as its system MCF7. Description: Induction of apoptosis in human MCF7 cells assessed as decrease in Bcl-2 protein expression level at IC50 measured after 48 hrs by flow cytometric analysis. The format is functional, cell-based.
Data set [21] relates to MCF7. Description: Induction of apoptosis in human MCF7 cells assessed as decrease in p73 protein expression level at IC50 measured after 24 to 48 hrs by flow cytometric analysis. The class given is functional, cell-based.
Data set [22] has as its system MCF7. Kind of data set: Decrease in ROS production in human MCF7 cells at IC50 measured after 24 to 48 hrs by DCFH-DA probe based flow cytometric analysis. The format is functional, cell-based.
In data set [23] the test system is MCF7. Description: Induction of mitochondrial membrane potential loss in human MCF7 cells at IC50 measured after 48 hrs by Rh123 dye-based flow cytometric analysis. The format is functional. Summed up: (§2)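 Mitochondrial membrane potential was assessed by Rh123 incorporation with flow cytometry and compared with untreated cells.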
In data set [24] the test system is MCF7. Kind of data set: Induction of apoptosis in human MCF7 cells assessed as increase in p53 protein expression level at IC50 measured after 24 to 48 hrs by flow cytometric analysis. The class given is functional, cell-based.
In data set [25] the test system is MCF7. Description: Cell cycle arrest in human MCF7 cells assessed as accumulation at sub-G1 phase at 25 uM after 24 hrs by propidium iodide staining based flow cytometry (reference value: 0.65%). The format is functional.
In data set [26] the test system is MCF7. Kind of data set: Induction of apoptosis in human MCF7 cells assessed as necrotic cells at 25 uM after 48 hrs by Annexin V-FITC/PI staining based flow cytometry (reference value: 0.82%). The format is functional.
Data set [27] has as its system MCF7. Description: Induction of apoptosis in human MCF7 cells assessed as early apoptotic cells at 25 uM after 24 hrs by Annexin V-FITC/PI staining based flow cytometry (reference value: 1.30%). The class given is functional. In short, it runs like this: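 MCF-7 cells were treated for 24 h at a single concentration (25 µM or 30 µM, depending on compound). Apoptosis was assessed by bivariate Annexin V-FITC/PI flow cytometry, distinguishing early apoptotic from late apoptotic/necrotic cells, against untreated control.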

For data set [28], the system named is MCF7. Description: Induction of apoptosis in human MCF7 cells assessed as increase in Bax protein expression level at IC50 measured after 24 to 48 hrs by flow cytometric analysis. The format is functional, cell-based.
Data set [29] relates to MCF7. Description: Cell cycle arrest in human MCF7 cells at 25 uM by propidium iodide staining based flow cytometry. The class given is functional. To be noted: TDE = time-dependent effect.
Data set [30] relates to MCF7. Description: Induction of mitochondrial membrane potential loss in human MCF7 cells at IC50 measured after 24 hrs by Rh123 dye-based flow cytometric analysis. The format is functional, cell-based. Summed up: as §2
Data set [31] has as its system MCF7. Kind of data set: Decrease in ROS production in human MCF7 cells at 25 uM measured after 24 hrs by DCFH-DA probe based flow cytometric analysis. The format is functional. Further details: scale not given: the % may be the effect or the level left. In short, it runs like this: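 MCF-7 cells exposed 24 h at 25 µM. Intracellular ROS measured by flow cytometry with DCFH-DA and compared to untreated control cells.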

`CCCCSc1ccc2nc(NC(=O)OCCC)sc2c1`: the Activity in the data set on NTERA-2-cl-D1 [1] is 9.46%; in the data set with NTERA-2-cl-D1 [2], 79%; in the data set with Mus musculus [3], “Non-Toxic”; with NTERA-2-cl-D1 [4], 50%; in the data set on NTERA-2-cl-D1 [5], 12.89%.
In the case of `CCCOC(=O)Nc1nc2ccc(SCCC)cc2s1`, the Activity in the data set with MCF7 [6] is given as 40.66%; in the data set on MCF7 [7], 50.4%; with MCF7 [8] it was 61.06%; in the data set with MCF7 [9], 19.3%; in the data set on NTERA-2-cl-D1 [1], 22.69%; in the data set with MCF7 [10], 15.25%. Further, the Activity is given as 4.33% in the data set with MCF7 [11]; 15.9% in the data set on MCF7 [12]; 50.8% in the data set on MCF7 [13]; 15.62% in the data set on MCF7 [14]; “Non-Toxic” with Mus musculus [16]; 18.82% in the data set on MCF7 [17]. In addition, the Activity is on record as 7.53% with MCF7 [18]; 42% with NTERA-2-cl-D1 [2]; 3.53% with MCF7 [19]; greater than 80% in the data set on MCF7 [23]; 24.58% in the data set on MCF7 [25]; 2.61% with MCF7 [26]. Moreover, the Activity with MCF7 [27] is 21%; with NTERA-2-cl-D1 [4] it was 50%; with NTERA-2-cl-D1 [5], 21.08%; in the data set with MCF7 [29], “Tde”. Further, the result in the data set with MCF7 [15] and in the data set with MCF7 [21] was inactive. The result in the data set on MCF7 [20], in the data set with MCF7 [22], with MCF7 [24], in the data set with MCF7 [28] and in the data set on MCF7 [30] was Active.
As for `CCCOC(=O)Nc1nc2ccc(OCC)cc2s1`, in the data set on MCF7 [31], the Activity is recorded as 15%.
